Experimental findings from ChEMBL document CHEMBL1955756, “Design and synthesis of novel sulfonamide-containing bradykinin hB(2) receptor antagonists. Synthesis and structure-relationships of α,α-tetrahydropyranylglycine” (Bioorg Med Chem, 2012) are described below.

Assay [1] addresses T1, B2 bradykinin receptor (Homo sapiens, UniProt P30411).
T1 sequence (P30411 whole entry): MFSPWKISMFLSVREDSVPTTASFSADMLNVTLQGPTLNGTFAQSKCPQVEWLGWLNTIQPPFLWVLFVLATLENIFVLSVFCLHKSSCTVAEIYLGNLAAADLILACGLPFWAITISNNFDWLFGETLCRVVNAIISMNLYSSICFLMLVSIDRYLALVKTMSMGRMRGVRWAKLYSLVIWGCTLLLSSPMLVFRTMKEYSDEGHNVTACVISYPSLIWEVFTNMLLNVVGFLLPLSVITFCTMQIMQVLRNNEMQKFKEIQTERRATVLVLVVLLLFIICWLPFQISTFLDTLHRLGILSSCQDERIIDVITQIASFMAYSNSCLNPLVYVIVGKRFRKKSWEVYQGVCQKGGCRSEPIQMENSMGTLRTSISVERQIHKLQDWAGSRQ
In words: Displacement of [3H]-Bradykinin from human bradykinin B2 receptor expressed in CHO cells membrane after 60 mins by scintillation counting. It counts as cell membranes. (In a radioligand displacement assay an active substance lowers the binding of a labelled ligand.)

Assay [2] has as its target T1, B2 bradykinin receptor. Briefly: Antagonist activity at human bradykinin B2 receptor expressed in dhfr-deficient CHO cells assessed as inhibition of bradykinin-induced inositol monophosphate accumulation preincubated for 15 mins prior bradykinin induction measured after 40 mins by liquid scintillation spectrometry. As to conditions: read-out: pA2 (converted). It counts as functional, cell-based. In outline:
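CHOdhfr-/hB2R cells (1.8×10^5/well) plated overnight at 37 °C, labelled 24 h with myo-[3H]inositol (1 uCi/well). Antagonist pre-incubation 15 min, then BK 1×10^-11 to 1×10^-5 M for 40 min at 37 °C in Hepes pH 7.4 buffer with 25 mM LiCl. IP1 radioactivity by liquid scintillation. Agonist curves fitted for EC50; pA2 = log(CR−1) − log[antagonist].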

The target in the next assay is T2, B1 bradykinin receptor (Homo sapiens, UniProt P46663).
T2 sequence (P46663 whole entry): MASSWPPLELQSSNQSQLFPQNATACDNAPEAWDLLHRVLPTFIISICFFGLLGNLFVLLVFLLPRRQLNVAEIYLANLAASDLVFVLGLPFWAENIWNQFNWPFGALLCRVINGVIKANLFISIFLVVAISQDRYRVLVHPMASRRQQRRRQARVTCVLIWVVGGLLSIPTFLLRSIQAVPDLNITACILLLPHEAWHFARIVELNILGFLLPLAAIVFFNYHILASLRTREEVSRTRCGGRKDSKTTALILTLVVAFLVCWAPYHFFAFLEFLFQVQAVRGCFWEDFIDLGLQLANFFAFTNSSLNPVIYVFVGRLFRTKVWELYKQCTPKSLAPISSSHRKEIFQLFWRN
In words: Displacement of [3H][desArg9]Lys-Bradykinin from human bradykinin B1 receptor expressed in CHO cells. It counts as cell-based.

In assay [3] the target is T3, B2 bradykinin receptor (Homo sapiens) (UniProt P30411).
T3 sequence (whole entry): T1 sequence (P30411 whole entry)
Briefly: Reversible antagonist activity at human bradykinin B2 receptor expressed in dhfr-deficient CHO cells assessed as inhibition of bradykinin-induced inositol monophosphate accumulation at 3 uM preincubated for 15 mins prior bradykinin induction measured after 15 mins washout by liquid scintillation spectrometry. It counts as functional, cell-based. In outline:
(§1)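 Washout in the IP accumulation assay in CHO/hB2R cells: antagonist (3 µM or 100 nM) pre-incubated 15 min, with medium then fully replaced every 15 min in washed cells. BK (2 nM) added and the reaction stopped after one hour; IP formed quantified. Expressed as % inhibition of time-matched BK responses in vehicle-pre-incubated cells.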

Assay [4] concerns the target T3, B2 bradykinin receptor (Homo sapiens). Briefly: Reversible antagonist activity at human bradykinin B2 receptor expressed in dhfr-deficient CHO cells assessed as inhibition of bradykinin-induced inositol monophosphate accumulation at 3 uM preincubated for 15 mins prior bradykinin induction measured after 30 mins washout by liquid scintillation spectrometry. It counts as functional, cell-based. In a few lines: as §1

The target is the same in assay [5]. In words: Reversible antagonist activity at human bradykinin B2 receptor expressed in dhfr-deficient CHO cells assessed as inhibition of bradykinin-induced inositol monophosphate accumulation at 3 uM preincubated for 15 mins prior bradykinin induction measured after 45 mins washout by liquid scintillation spectrometry. It counts as functional, cell-based. In outline: as §1

Another assay relates to Cavia porcellus. In words: Inhibition of bradykinin-induced bronchoconstriction in anesthetized Dunkin-Hartley guinea pig at […], it 5 mins prior bradykinin-induction for every 30 mins up to 210 mins. It counts as functional, organism-based. In a few lines:
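Anaesthetized male Dunkin Hartley guinea pigs, 350–400 g. Compound given intratracheally, then repeated iv BK challenges (10 nmol/kg) with bronchoconstriction recorded.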

Assay [6] addresses T4, B2 bradykinin receptor (Cavia porcellus, UniProt O70526).
T4 sequence (O70526 whole entry): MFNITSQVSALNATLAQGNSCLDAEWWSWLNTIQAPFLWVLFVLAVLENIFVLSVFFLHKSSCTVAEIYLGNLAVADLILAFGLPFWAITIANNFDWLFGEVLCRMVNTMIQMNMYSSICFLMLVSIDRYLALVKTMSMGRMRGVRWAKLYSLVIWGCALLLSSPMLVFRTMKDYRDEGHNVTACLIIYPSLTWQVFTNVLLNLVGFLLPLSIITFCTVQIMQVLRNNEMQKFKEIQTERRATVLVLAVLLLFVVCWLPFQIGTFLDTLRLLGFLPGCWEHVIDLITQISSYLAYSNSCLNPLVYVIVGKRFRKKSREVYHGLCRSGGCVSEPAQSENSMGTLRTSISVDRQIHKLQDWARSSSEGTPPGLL
In words: Antagonist activity at guinea pig bradykinin B2 receptor in longitudinal smooth muscle assessed as inhibition of bradykinin-induced contractile responses. It counts as functional. Particulars: read-out: pA2 (converted).

In assay [7] the target is T3, B2 bradykinin receptor (Homo sapiens). Briefly: Reversible antagonist activity at human bradykinin B2 receptor expressed in dhfr-deficient CHO cells assessed as inhibition of bradykinin-induced inositol monophosphate accumulation at 100 nM preincubated for 15 mins prior bradykinin induction measured after 15 mins washout by liquid scintillation spectrometry. It counts as functional, cell-based. In a few lines: as §1

Assay [8] shares this target. Briefly: Reversible antagonist activity at human bradykinin B2 receptor expressed in dhfr-deficient CHO cells assessed as inhibition of bradykinin-induced inositol monophosphate accumulation at 100 nM preincubated for 15 mins prior bradykinin induction measured after 30 mins washout by liquid scintillation spectrometry. It counts as functional, cell-based. In outline: as §1

The target is the same in assay [9]. Briefly: Reversible antagonist activity at human bradykinin B2 receptor expressed in dhfr-deficient CHO cells assessed as inhibition of bradykinin-induced inositol monophosphate accumulation at 100 nM preincubated for 15 mins prior bradykinin induction measured after 45 mins washout by liquid scintillation spectrometry. It counts as functional, cell-based. In a few lines: as §1

Structures are written as SMILES. Active and inactive are the calls of the source. The rule behind the calls is not given here.

The term Ki denotes a measure of affinity in units of concentration, obtained from inhibition or displacement. The low end stands for a stronger hold on the target, the high end for a looser hold on the target. The term inhibition denotes how much of the control response was suppressed.

Regarding `Cc1cc(C)c2cccc(OCc3c(Cl)ccc(S(=O)(=O)NC4(C(=O)N5CCC(CCCC[N+](C)(C)C)CC5)CCOCC4)c3Cl)c2n1`, the inhibitory constant (Ki) was 0.631 nM on B2 bradykinin receptor [1] and greater than 10000 nM at B1 bradykinin receptor. Also, the Kb on B2 bradykinin receptor [2] was 3.98 nM. Besides, the values for the inhibition in assay [3], in [4] and in assay [5] were 23%, 6% and -0%, respectively.
Take `Cc1cc(C)c2cccc(OCc3c(Cl)ccc(S(=O)(=O)NC4(C(=O)N5CCN(C(=O)CCCC[N+](C)(C)C)CC5)CCOCC4)c3Cl)c2n1`: the Ki on B2 bradykinin receptor [1] was 0.0794 nM; at B1 bradykinin receptor it was greater than 10000 nM. Further, the figures for the Kb on B2 bradykinin receptor [2] and at B2 bradykinin receptor [6] were 0.316 nM and 0.0631 nM, respectively. In addition, the inhibition result in the assay with Cavia porcellus is “inactive”.
For `Cc1cc(C)c2cccc(OCc3c(Cl)ccc(S(=O)(=O)NC4(C(=O)N5CC[N+]6(CCCCC6)CC5)CCOCC4)c3Cl)c2n1`, the Ki is 0.398 nM at B2 bradykinin receptor [1] and greater than 10000 nM at B1 bradykinin receptor. For the same compound, the Kb at B2 bradykinin receptor [2] is 2.63 nM. Besides, the inhibition in [7] was 72%; in [8], 9%; in [9], -0%.
